Data: ChEMBL document CHEMBL1629474, “Massive screening yields novel and selective Trypanosoma cruzi triosephosphate isomerase dimer-interface-irreversible inhibitors with anti-trypanosomal activity” (Eur J Med Chem, 2010)
Active and inactive are the calls of the source. The rule behind the calls is not given here.

Legend:
[1] = Selectivity for Trypanosoma cruzi triosephosphate isomerase over human triosephosphate isomerase
[2] = target: Triosephosphate isomerase, glycosomal (Trypanosoma cruzi) (UniProt P52270); test: Inhibition of Trypanosoma cruzi triosephosphate isomerase at 400 uM after 2 hrs
Outline: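 Recombinant E. coli-expressed enzyme, dialyzed into 100 mM triethanolamine/10 mM EDTA pH 7.4, was incubated with compound (DMSO stock) in 100 mM triethanolamine, 10 mM EDTA, pH 7.4, 10% DMSO at 36 °C for 2 h. An aliquot was then assayed for activity (glyceraldehyde 3-phosphate to dihydroxyacetone phosphate, α-glycerol phosphate dehydrogenase-coupled) with 5 ng enzyme. Irreversible inhibition was scored as loss of activity; means of two experiments.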

Trypanosoma cruzi = test: Antiparasitic activity against Trypanosoma cruzi T2 epimastigotes assessed as growth inhibition at 25 uM after 5 days; assay type: functional
Outline: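 Late-log epimastigotes were grown axenically at 28 °C in BHI-tryptose with 5% fetal calf serum and seeded at 2×10^6/mL in medium containing compound (DMSO stock; final DMSO ≤1%, 1% DMSO control). Growth was read as A590 at day 0 and day 5. Inhibition = {1 − [(Ap − A0p)/(Ac − A0c)]} × 100. Means of two experiments.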

Sequence of Triosephosphate isomerase, glycosomal (Trypanosoma cruzi) (P52270 whole entry): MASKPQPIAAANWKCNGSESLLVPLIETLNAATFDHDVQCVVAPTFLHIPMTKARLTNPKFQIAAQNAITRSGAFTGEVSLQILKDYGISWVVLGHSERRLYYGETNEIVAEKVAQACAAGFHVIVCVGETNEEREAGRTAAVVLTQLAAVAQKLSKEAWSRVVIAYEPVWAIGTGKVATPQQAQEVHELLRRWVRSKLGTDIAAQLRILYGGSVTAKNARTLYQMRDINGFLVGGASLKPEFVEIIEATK

Structure (SMILES) | Ratio [1] | inhibition [2] | Activity (Trypanosoma cruzi)
C=CCNC(=S)N/N=C/c1ccc2no[n+]([O-])c2c1 | > 4 | 14% | Active
Cc1c(C(=O)Nc2ccccc2)[n+]([O-])c2cc(CNC/C=C/c3ccccc3)ccc2[n+]1[O-] | > 4 | 23% | Active
C=CCNC(=S)N/N=C/c1ccc([N+](=O)[O-])o1 | > 4 | 6% | Active
N#Cc1c(N)[n+]([O-])c2ccc(CN3CCN(C/C=C/c4ccccc4)CC3)cc2[n+]1[O-] | > 4 | 18% | Active
C=CCNC(=S)N/N=C/c1ccc([N+](=O)[O-])s1 | > 4 | 58% | Active
O=C(/C=C/c1ccco1)N1CCN(C/C=C/c2ccccc2)CC1 | > 4 | 0% | Active
CC(=O)NCc1ccccc1 | > 4 | 32% | Active
CCCCNC(=O)N/N=C/c1c(-c2ccccc2)no[n+]1[O-] | > 4 | 27% | Active
[O-][n+]1onc2ccc(C=Cc3ccc(C(F)(F)F)cc3)cc21 | > 4 | 33% | Active
COCCNC(=O)N/N=C/C=C/c1ccc([N+](=O)[O-])o1 | > 4 | 0% | Active
COCCNC(=O)N/N=C/c1ccc([N+](=O)[O-])o1 | > 4 | 5% | Active
CC(=O)Oc1c(C)c(C)c2c(c1C)CCC(C)(C(=O)NCCO[N+](=O)[O-])O2 (configuration not stated) |  | 7% | 
CSc1ccc(/C=C/C(=O)c2ccccc2)cc1 | > 4 | 14% | Active
CC1(C)[N+]([O-])=c2ccc(/C=C/c3ccccc3)cc2=[N+]1[O-] | > 4 | 0% | Active
C=C(C)CNC(=O)Oc1ccccc1 | > 4 | 48% | Active
Cc1n(O)c2ccc(Br)cc2[n+]1[O-] | > 4 | 4% | Active
C=CCNC(=S)N/N=C/c1ccc2c(c1)[n+]([O-])c(C)c(C)[n+]2[O-] | > 4 | 42% | Active
COCCNC(=O)/C=C/c1ccc([N+](=O)[O-])o1 | > 4 | 0% | Active
C/C(=C\c1ccc(N(C)C)cc1)[N+](=O)[O-] | > 4 | 24% | Active
[O-][n+]1onc2ccc(/C=N/NC(=S)Nc3ccccc3)cc21 | > 4 | 60% | Active
CC(=N\c1ccc(C)cc1)/C(C)=N/c1ccc(C)cc1 | > 4 | 23% | Active
C=CCNC(=S)N/N=C/c1ccc2c(c1)[n+]([O-])c(C#N)c(N)[n+]2[O-] | > 4 | 45% | Active
CCCCCCNC(=O)N/N=C/c1c(-c2ccccc2)no[n+]1[O-] | > 4 | 4% | Active

Structure (SMILES) | Ratio [1] | inhibition [2] | Activity (Trypanosoma cruzi)
CCCCNC(=O)N/N=C/C=C/c1ccc([N+](=O)[O-])o1 | > 4 | 1% | Active
C=CCNC(=S)N/N=C/c1ccc2c(c1)=[N+]([O-])C(C)(C)[N+]=2[O-] | > 4 | 33% | Active
Cc1no[n+]([O-])c1/C=N/NC(N)=O | > 4 | 2% | Active
CCOC(=O)c1nsc(-c2cc(C(C)(C)C)c(O)c(C(C)(C)C)c2)n1 | > 4 | 65% | Active
CN(C)CCCNS(=O)(=O)NCCCN(C)C | > 4 | 0% | Active
O=C1CC(=O)N(CCc2ccccc2)S(=O)(=O)N1CCc1ccccc1 | > 4 | 0% | Active
[O-][n+]1onc2ccc(CBr)cc21 | > 4 | 10% | Active
CC(=O)Oc1c(C)c(C)c2c(c1C)CCC(C)(C(=O)NCCOc1c(S(=O)(=O)c3ccccc3)no[n+]1[O-])O2 (configuration not stated) | > 4 | 25% | Active
O=C(CCl)Oc1ccc2c(c1)[n+]([O-])c1cc(Br)ccc1[n+]2[O-] | > 4 | 50% | Active
CC1(C)[N+]([O-])=c2ccc(COc3ccc(C=O)cc3)cc2=[N+]1[O-] | > 4 | 26% | Active
CC(=O)CC(=O)Nc1ccccc1 | > 4 | 17% | Active
COc1ccc(NCc2c(-c3ccccc3)no[n+]2[O-])cc1 | > 4 | 39% | Active
Cc1ccc2c(c1)[n+]([O-])c(C)n2O | > 4 | 6% | Active
O=[N+]([O-])c1ccc(/C=N/NC(=S)Nc2ccccc2)o1 | > 4 | 17% | Active
O=[N+]([O-])c1ccc2c(c1)[n+]([O-])c1n2CCOC1 | > 4 | 14% | Active
O=Cc1ccc2no[n+]([O-])c2c1 | > 4 | 14% | Active
CCCCCCOC(=O)N/N=C/c1no[n+]([O-])c1C | > 4 | 17% | Active
COc1ccc(C(=O)/C=C/c2ccc3no[n+]([O-])c3c2)cc1 | > 4 | 45% | Active
O=[N+]([O-])c1ccc(N2CCOCC2)c([N+](=O)[O-])c1 | > 4 | 19% | Active
CC1(C)[N+]([O-])=c2ccc(/C=C/c3ccc4c(c3)OCO4)cc2=[N+]1[O-] | > 4 | 23% | Active
COc1ccc(C=O)cc1-c1cc(C=O)ccc1O | > 4 | 32% | Active
CCCN(CCOCCn1nc(OCc2ccccc2)c2cc([N+](=O)[O-])ccc21)CCC(C)C1CC=C(C)CC1 (configuration not stated) | > 4 | 0% | Active
O=C(N/N=C/c1ccc([N+](=O)[O-])o1)N1CCOCC1 | > 4 | 0% | Active

Structure (SMILES) | Ratio [1] | inhibition [2] | Activity (Trypanosoma cruzi)
O=S(=O)(/C=C/c1ccc2no[n+]([O-])c2c1)c1ccc(F)cc1 | > 4 | 15% | Active
NC1=NS(=O)(=O)N=C(N)C1 | > 4 | 0% | Active
Cc1c(C=O)no[n+]1[O-] | > 4 | 27% | Active
CC1[N+]([O-])=c2ccc(Cc3ccccc3)cc2=[N+]1[O-] (configuration not stated) | > 4 | 25% | Active
O=[N+]([O-])c1ccc2c(c1)c(OCc1ccccc1)nn2CCOCCN1CCN(C/C=C/c2ccccc2)CC1 | > 4 | 18% | Active
O=Cc1cccc(OCCCN2C(=O)c3ccccc3C2=O)c1 | > 4 | 0% | Active
Cn1c2ccc(Cl)cc2c(-c2ccccc2)[n+]1[O-] | > 4 | 16% | Active
CCCCNC(=O)N/N=C/c1ccc2no[n+]([O-])c2c1 | > 4 | 38% | Active
[O-][n+]1onc2ccc(C=Cc3ccc(Br)cc3)cc21 | > 4 | 22% | Active
O=[N+]([O-])c1ccc(N2CCSCC2)c([N+](=O)[O-])c1 | > 4 | 20% | Active
CCCCNC(=O)N/N=C/c1c(C)no[n+]1[O-] | > 4 | 2% | Active
[O-][n+]1onc2ccc(/C=N/O)cc21 | > 4 | 27% | Active
O=C(/C=C/c1ccc([N+](=O)[O-])o1)NCCCl | > 4 | 13% | Active
[O-][N+]1=c2ccc(Br)cc2=[N+]([O-])C12CCCC2 | > 4 | 23% | Active
O=C(O)c1ccc(/C=C\c2ccc3no[n+]([O-])c3c2)cc1 | > 4 | 6% | Active
Cc1nnsc1CO | > 4 | 29% | Active
CCCCNC(=O)N/N=C/c1ccc([N+](=O)[O-])s1 | > 4 | 18% | Active
CCNC(=S)N/N=C/c1ccc([N+](=O)[O-])o1 | > 4 | 3% | Active
CNC(=S)N/N=C/C=C/c1ccc([N+](=O)[O-])o1 | > 4 | 9% | Active
[O-][N+]1=c2ccccc2=[N+]([O-])C12CCCC2 | > 4 | 12% | Active
[O-][n+]1onc(-c2ccccc2)c1CO |  | 23% | 
